A number with no mark means an inactive call. Records with an inconclusive call do not appear. Calls of active or inactive are those of the source.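 The calls were made as follows, unless noted: active = growth inhibition above 25% in both replicates, a cutoff set 3 SD above the mean; inconclusive = above 25% in only one replicate; inactive = the rest.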
Assays:
[1] = S. cerevisiae growth inhibition in permissive medium (OD615), pilot counter-assay for S. cerevisiae lifespan shortening project, permissive growth control (AID 705); details: OD615, 24 h, at 10 µM, active compounds read high
Outline: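 assay system = Saccharomyces cerevisiae strain carrying genetically modified DeaD replicative-lifespan system | technique = absorbance (optical density) at 615 nm | buffer or medium = permissive raffinose/galactose medium | timing = cells pre-grown 4 h, then 24 h compound exposure, 30 °C humidified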

[2] = S. cerevisiae growth inhibition in restrictive medium, OD615, pilot screen, restrictive growth control, yeast lifespan reduction project (AID 706;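 active = growth inhibition above a set limit, 3 SD over mean compound inhibition, in both replicates, cut at about 43% in these data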;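 also: modified DeaD lifespan yeast strain shifted to restrictive glucose medium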); details: OD615, 48 h, at 10 µM, active compounds read high
Outline: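 System: modified S. cerevisiae. Buffer or medium: CSMM-D glucose medium. Incubation: 4 h pre-growth plus 48 h compound exposure, 30 °C. Detection: absorbance (optical density) measured at 615 nm.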

[3] = doxorubicin toxicity protection in MRP-1 cells – H69AR cells, CellTiter-Glo, duplicate, MRP-1 activator project, pilot screen (AID 807;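 active = viability increase at or above a cutoff of the median across tested compounds plus 3 SD, cut at about 8.5% in these data, passing the limit was not always enough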;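 also: compound pretreatment 18-22 h then 72 h combined with doxorubicin; 0% = doxorubicin alone and 100% = vehicle without doxorubicin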); details: H69AR viability with doxorubicin, CellTiter-Glo luminescence; at 10 µM; active compounds read high
[4] = viability of HCT116 without oncogenic beta-catenin – human colon tumor cells, pilot screen (AID 823;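 active = cell viability at or below a set limit in both duplicate runs, the limit being the all-compound median minus 4 SD, cut at about 23% in these data, passing the limit was not always enough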;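 also: 0% = wells killed by 20 µM Hyamine and 100% = untreated DMSO cell wells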); details: HCT116 beta-catenin knockout viability, CellTiter-Glo, 60 h; at 10 µM; active compounds read low
[5] = viability of PTEN-null HCT116 cells – cell-based, HCT116 clonal line, CellTiter-Glo, pilot screen (AID 824;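 active = viability at or below 27.92% in each of two runs, the all-compound median minus 4 SD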;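 also: 0% = 20 µM Hyamine control and 100% = vehicle cell control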); details: HCT116 PTEN-deleted viability, 60 h, at 10 µM, active compounds read low
[6] = RAM pathway blockade in budding yeast – dse1pr::URA3 reporter, 5-FOA selection, pilot screen (AID 869;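 active = inhibition over a set limit, the all-compound mean plus 3 SD, in both replicate runs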;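 also: 0% = DMSO wells with no growth and 100% = 10 µM 1-NA-PP1 with full growth; RAM network block rescues cells from 5-FOA so hits raise OD615 growth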); details: S. cerevisiae dse1pr::URA3 5-FOA growth, OD615, 2 d; at 10 µM; active compounds read high; strain carries analog-sensitive mutant Cbk1 kinase
[7] = RAM signaling pathway blockade in yeast – S. cerevisiae, Pdr1DBD-CYC8 efflux-inhibited sensitized strain, primary screen (AID 1298;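 active = RAM network inhibition above 8.4% in each of two replicates, 3 SD over the compound average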;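 also: 0% = DMSO untreated cells without growth and 100% = 10 µM 1-NA-PP1 full growth; higher means more yeast growth rescued from 5-FOA killing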); details: S. cerevisiae cbk1-as DSE1-URA3 strain, 5-FOA growth OD615, 2 d; at 50 µM; active compounds read high

Row | SMILES | growth inhibition [1] [%] | growth inhibition [2] [%] | viability increase [3] [%] | viability [4] | viability [5] | inhibition [6] [%] | RAM network inhibition [7] [%]
1 | Cc1ccc(C(=O)COC(=O)c2cnccn2)cc1 | -15.1 | -10.8 | -1.61 | 104% | 97.8% | 2.19 | 1.61
2 | OC(C#CCN1CCCC1)c1ccccc1 (centres undefined) | -1.08 | -5.8 | -0.22 | 91.6% | 98.8% | 0.7 | -0.43
3 | CC1=CC(C)(C)N(C(=O)CSc2nccn2C)c2cc(C)ccc21 | -12.3 | -6.42 | -3.04 | 84.6% | 84% | 1.09 | 0.77
4 | CCCC(=O)C1=C(O)C(C(=O)OC)C(C)(C)CC1=NC (centres undefined) | -14.5 | -12.3 | 0.12 | 95.3% | 94.9% | 0.54 | 0.46
5 | CCSc1nnc(Cn2c(=O)sc3ccccc32)n1-c1ccccc1C | -2.14 | -4.08 | -1.61 | 93.9% | 89.7% | 1.61 | 8.51
6 | CCOc1ccccc1NC(=O)CSc1nc2c(c(=O)n1C)SC(C)C2 (centres undefined) | -8.29 | -4.14 | -2.89 | 92.3% | 89.1% | 2 | 4.44
7 | CCOC(=O)c1[nH]c2c(c1C)C(=O)CC(c1ccc(F)cc1)C2 (centres undefined) | -5.83 | -18.5 | -4.6 | 16.7% (active) | 20.4% (active) | 0.11 | 1.42
8 | CCOC(=O)CCCSc1nc2sc(C)c(C)c2c(=O)[nH]1 | -12.1 | -15.5 | -0.74 | 102% | 98.5% | 3.01 | 3.95
9 | c1ccc(-c2ccc(-c3nc(-c4cccnc4)no3)cc2)cc1 | 16.4 | 20 | -0.01 | 80.8% | 89.3% | 0.455 | -0.01
10 | CCn1c2ccccc2c2nnc(SCN3C(=O)c4ccccc4C3=O)nc21 | -12.1 | -1.02 | -3.94 | 98.5% | 100% | 2.71 | 5.66
11 | Cn1c(=O)oc2cc(S(=O)(=O)Nc3ccc(Cl)cc3F)ccc21 | -9.48 | -19.3 | 2.12 | 105% | 92.7% | 0.53 | 9.07
12 | CCc1ccccc1N1CC23C=CC(O2)C(C(=O)OC)C3C1=O (centres undefined) | -17.5 | -18.8 | -0.91 | 92.7% | 99% | 0.9 | 5.27
13 | Cc1ccc(C2CC(c3cccc(Br)c3)n3nc(N)nc3N2)cc1 (centres undefined) | 0.285 | 22.3 | -1.6 | 68.2% | 67.2% | 1.82 | 5.91
14 | Cc1ccc2oc(=O)c3cc(C(=O)NCCN4CCN(C)CC4)sc3c2c1 | -0.32 | -8.46 | -1.81 | 85.5% | 83.5% | 0.16 | 0.45
15 | CCCCOc1cccc(C2(C(=O)O)CCCC2)c1 | -6.28 | 4.47 | -1.49 | 99% | 94.5% | 1.21 | 4.01
16 | COc1ccc(-n2nc3cc(C)c(NC(=O)CC(C)C)cc3n2)cc1 | -7.39 | -3.86 | -0.97 | 94% | 92.2% | 0.405 | 3.76
17 | Cc1onc(-c2ccccc2Cl)c1C(=O)NCCN1Cc2ccccc2C1=O | -0.695 | 4.3 | -4.11 | 102% | 90.5% | 0.375 | 0.31
18 | CC1CCN(C(=O)CSc2ccc3nnc(-c4cccc(F)c4)n3n2)CC1 | -0.835 | -0.735 | -3.12 | 79.5% | 81.3% | 0.67 | -1.03
19 | COc1ccc(NC2c3ccccc3C(=O)N2c2cccnc2)cc1Cl (centres undefined) | 4.54 | 2.02 | -2.35 | 89.5% | 80.4% | 2.27 | 0.67

Row | SMILES | growth inhibition [1] [%] | growth inhibition [2] [%] | viability increase [3] [%] | viability [4] | viability [5] | inhibition [6] [%] | RAM network inhibition [7] [%]
20 | OC(COc1cccc2ccccc12)CN1CCN(c2ccccn2)CC1 (centres undefined) | -5.36 | 1.3 | -2.34 | 84.9% | 81.7% | 0.445 | 2.59
21 | O=C(NC(Nc1ncccn1)C(=O)c1ccccc1)c1ccccc1 (centres undefined) | 5.63 | -0.54 | -0.49 | 96.6% | 98.5% | -0.25 | 2.01
22 | CCC(C)Sc1nc2c(cnn2-c2ccc(C)c(C)c2)c(=O)[nH]1 (centres undefined) | -5.49 | 1.98 | -3.4 | 73% | 75.9% | 3.72 | -0.06
23 | CC1CCc2nn(CC(=O)NC3CCCC(C)C3C)cc2C1 (centres undefined) | -6.6 | -6.19 | 1.67 | 97.5% | 85.3% | -0.3 | 1.94
24 | O=C1c2ccccc2-c2ncnc3c(N4CCOCC4)cc(N4CCOCC4)c1c23 | -12.8 | -3.37 | -7.53 | 79.2% | 80.9% | -0.74 | -1.52
25 | CCCOCCOC(=O)C1=C(C)NC(=O)NC1c1cc(Cl)c(O)c(OC)c1 (centres undefined) | -3.46 | -0.16 | -0.57 | 102% | 94.6% | 0.265 | -1.04
26 | COc1cc2ccccc2cc1-c1nnc(COc2ccccc2)o1 | -8.96 | -14.4 | -2.61 | 98.2% | 83.4% | 4 | 2.39
27 | Cc1occc1-c1nnc2sc(-c3ccc(-c4ccc(Cl)cc4)o3)nn12 | 7.94 | 21.2 | 2.86 | 106% | 95.8% | 3.19 | 5.57
28 | COc1ccc2cc(S(=O)(=O)N3CCOCC3)ccc2c1 | -11.2 | -7.81 | -1.77 | 94.4% | 99.2% | 0.075 | 1.03
29 | CCOc1ccc(C(=O)NCc2ccncc2)cc1OCC | 8.96 | 7.73 | -0.92 | 92.9% | 90% | 2.33 | 0.83
30 | O=C(CCNS(=O)(=O)c1cccc2nonc12)NCCc1ccc(Cl)cc1 | -2.56 | -9.13 | 5.07 | 90% | 101% | -0.08 | 3
31 | CC(C)Cc1nnc(NC(=O)CCN2C(=O)c3ccccc3C2=O)s1 | 5.23 | 16 | 0.42 | 106% | 98.4% | 1.21 | 9.47
32 | COc1ccc(C(=O)Nc2c(F)c(F)c(F)c(F)c2F)c(OC)c1 | -11 | 3.84 | -1.15 | 100% | 102% | 2.96 | 2.45
33 | CCC(=O)N/C(=N/c1nc(C)cc(C)n1)Nc1cccc(OC)c1 | -5.62 | -19.7 | -4.53 | 41.1% | 36.4% | 2.23 | 3.66
34 | CC(C)(C)c1ccc(-c2cc(N)n[nH]2)cc1 | 2.28 | 13.2 | -2.81 | 95.5% | 90.1% | 2.32 | 2.2
35 | COc1ccc(-c2nnc3ccc(SCC(=O)N4CCCCCC4)nn23)cc1OC | 1.58 | -3.42 | -4.16 | 103% | 109% | 0.615 | 0.05
36 | CCc1cc2c(=O)c(Oc3ccccc3F)c(C)oc2c(CN(C)C)c1O | -5.07 | 9.37 | -7.21 | 95.2% | 89.1% | 3.73 | 6.03
37 | CCOC(=O)C1CCN(CC(O)COc2ccc(C(C)=O)cc2)CC1 (centres undefined) | -1.86 | -5.14 | -0.88 | 97.6% | 91.6% | 0.87 | 2.51
